The text below walks through data of ChEMBL document CHEMBL3120098, “Structure-activity relationship (SAR) optimization of 6-(indol-2-yl)pyridine-3-sulfonamides: identification of potent, selective, and orally bioavailable small molecules targeting hepatitis C (HCV) NS4B” (J Med Chem, 2014).

Where only a bound is given, the exact number is not on record here.

For orientation: IC50 means the midpoint of a concentration-inhibition curve. What is called AUC(0-t) is the area under the concentration-time curve up to a stated or last time point. What is called EC50 is the concentration giving half of the maximal effect. The term Kp denotes the ratio of the level in a tissue or fluid to that in plasma or blood.

Data set [1] concerns the target Cytochrome P450 2C9 (Homo sapiens, UniProt P11712). Put plainly: Inhibition of CYP2C9 in human liver microsomes. Format: ADME.
Data set [2] concerns the target Cytochrome P450 2D6 (Homo sapiens, UniProt P10635). Briefly: Inhibition of CYP2D6 in human liver microsomes. Format: ADME. A general note: Microsomes from liver hold many membrane-bound enzymes, among them those of drug oxidation.
The target in data set [3] is T1, Cytochrome P450 3A4 (Homo sapiens, UniProt P08684). Put plainly: Inhibition of CYP3A4 in human liver microsomes. It is filed as ADME.
Data set [4] in a line: Ratio of EC50 for HCV1b Con1 to plasma concentration in Sprague-Dawley rat at 10 mg/kg, po after 6 hrs.
The nature of data set [5]: AUC (0 to 6 hrs) in Sprague-Dawley rat at 10 mg/kg, po. As to conditions: plasma. It is filed as ADME, organism-based. More on the design: time < 6 hr, dose 10 mg/kg, route oral.
Data set [6] is described as follows: Toxicity in human HuH7 cells assessed as effect on GAPDH mRNA level. Format: cell-based, Huh-7. In outline:
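Run in parallel with replicon assay in Con1 replicon Huh-7 cells (0.5% DMSO, 37 °C); endogenous GAPDH mRNA quantified by TaqMan RT-PCR; highest concentration tested 10000 nM.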

For data set [7], the system named is Hepatitis C virus. Put plainly: Antiviral activity against HCV1b Con1 infected in human HuH7 cells assessed as inhibition of viral RNA replication by RT-PCR analysis. Conditions: isolate Con1, Huh-7. It is filed as functional, organism-based, Hepacivirus hominis.
Data set [8] deals with Pregnane X receptor (Homo sapiens). Put plainly: Activation of PXR (unknown origin) at 10 uM by reporter gene assay. For orientation: In a reporter assay the amount or activity of a reporter protein is the signal.
The subject of data set [9] is Hepatitis C virus. Briefly: Antiviral activity against HCV2a JFH-1 infected in human HuH7 cells assessed as inhibition of viral replication. It is filed as functional, organism-based, Hepacivirus hominis. Conditions: JFH-1, Huh-7.
Data set [10] concerns Hepatocyte. Put plainly: Induction of CYP3A4 mRNA expression in human hepatocytes at 10 uM relative to rifampicin. It is filed as ADME, cell-based. In outline:
(§1)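 Cryopreserved cultured human hepatocytes incubated 3 days with compound at several concentrations; CYP3A4 enzyme activity and mRNA expression measured, expressed as percent induction relative to rifampicin.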

The target in data set [11] is T1, Cytochrome P450 3A4. Put plainly: Induction of CYP3A4 activity in human hepatocytes at 10 uM relative to rifampicin. It is filed as ADME, cell-based, Hepatocyte. In outline: as §1
For data set [12], the system named is Hepatocyte. Briefly: Induction of CYP3A4 mRNA expression in human hepatocytes at 3 uM relative to rifampicin. Format: ADME, cell-based. The method, boiled down:
as §1

The target in data set [13] is T1, Cytochrome P450 3A4. Briefly: Induction of CYP3A4 activity in human hepatocytes at 3 uM relative to rifampicin. It is filed as ADME, cell-based, Hepatocyte. The method, boiled down: as §1
Data set [14] in a line: Ratio of drug level in liver to plasma in Sprague-Dawley rat at 10 mg/kg, po after 6 hrs. Format: ADME, organism-based. More on the design: dose 10 mg/kg, route oral. In outline:
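Male Sprague-Dawley rats, 10 mg/kg PO suspension in 0.4% hydroxypropyl methylcellulose; liver and plasma drug levels measured at 6 h, expressed as liver/plasma ratio.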

Sequence of Cytochrome P450 2C9 (P11712 whole entry): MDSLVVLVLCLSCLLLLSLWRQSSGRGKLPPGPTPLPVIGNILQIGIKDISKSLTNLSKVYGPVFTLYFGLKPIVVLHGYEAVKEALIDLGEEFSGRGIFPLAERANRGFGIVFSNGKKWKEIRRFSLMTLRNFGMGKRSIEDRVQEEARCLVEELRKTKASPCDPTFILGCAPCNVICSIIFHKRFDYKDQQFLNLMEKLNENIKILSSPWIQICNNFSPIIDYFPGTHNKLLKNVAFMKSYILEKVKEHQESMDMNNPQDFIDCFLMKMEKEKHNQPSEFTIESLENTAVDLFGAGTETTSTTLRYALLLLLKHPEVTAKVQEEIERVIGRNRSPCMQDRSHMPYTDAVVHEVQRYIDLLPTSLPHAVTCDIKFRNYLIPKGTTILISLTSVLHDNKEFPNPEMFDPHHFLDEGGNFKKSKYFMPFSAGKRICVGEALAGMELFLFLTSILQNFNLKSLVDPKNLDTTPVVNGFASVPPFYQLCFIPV
T1 sequence (P08684 whole entry): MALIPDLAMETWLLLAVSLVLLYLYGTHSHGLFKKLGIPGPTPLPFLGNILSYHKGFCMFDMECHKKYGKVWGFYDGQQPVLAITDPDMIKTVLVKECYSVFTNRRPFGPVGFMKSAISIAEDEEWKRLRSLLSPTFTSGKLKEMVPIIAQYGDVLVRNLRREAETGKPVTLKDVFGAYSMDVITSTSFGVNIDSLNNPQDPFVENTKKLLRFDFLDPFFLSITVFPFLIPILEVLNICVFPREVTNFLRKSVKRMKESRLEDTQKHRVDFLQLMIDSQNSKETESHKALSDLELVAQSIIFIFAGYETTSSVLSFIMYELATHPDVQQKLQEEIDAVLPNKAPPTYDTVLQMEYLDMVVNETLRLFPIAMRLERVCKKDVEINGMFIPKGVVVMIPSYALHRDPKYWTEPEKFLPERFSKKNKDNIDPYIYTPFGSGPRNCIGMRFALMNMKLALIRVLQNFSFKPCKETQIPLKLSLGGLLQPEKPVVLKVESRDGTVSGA
Sequence of Cytochrome P450 2D6 (P10635 whole entry): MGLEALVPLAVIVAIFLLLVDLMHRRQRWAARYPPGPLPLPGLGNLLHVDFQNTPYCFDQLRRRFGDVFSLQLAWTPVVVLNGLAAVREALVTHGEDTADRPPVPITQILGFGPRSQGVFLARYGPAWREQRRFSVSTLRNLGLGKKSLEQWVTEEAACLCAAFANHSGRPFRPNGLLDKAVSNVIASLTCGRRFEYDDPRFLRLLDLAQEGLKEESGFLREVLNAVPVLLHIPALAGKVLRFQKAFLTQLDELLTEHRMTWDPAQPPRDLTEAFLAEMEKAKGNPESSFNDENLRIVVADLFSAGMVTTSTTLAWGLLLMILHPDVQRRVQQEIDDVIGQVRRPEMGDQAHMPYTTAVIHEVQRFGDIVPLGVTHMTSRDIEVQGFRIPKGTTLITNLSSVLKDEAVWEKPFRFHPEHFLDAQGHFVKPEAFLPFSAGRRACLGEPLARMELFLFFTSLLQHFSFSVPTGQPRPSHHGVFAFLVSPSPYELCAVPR

In the case of `Cc1cc2c(cc1F)c(C#N)c(-c1ccc(S(=O)(=O)N[C@@H](C)C(F)(F)F)cn1)n2-c1ncc(F)cn1`, the IC50 in data set [1], in data set [2], in data set [3] and in data set [6] was above 10 µM each time. For the same compound, the Ratio in data set [4] was found to be 187. The compound further gave an AUC(0-t) at 6 h in data set [5] of 4.08 µM·h. For the same compound, the EC50 in [7] turned out to be 0.004 µM. In data set [8], this compound came in with an Activity of 96%.
Turning to `Cc1cc2c(cc1F)c(C#N)c(-c1ccc(S(=O)(=O)N[C@@H](C)C(F)(F)F)cn1)n2-c1ncccc1F`, the IC50 in data set [1], in [2], in [3] and in [6] was above 10 µM throughout. Besides, the Ratio in data set [4] is listed as 194. The compound also came in with an AUC(0-t) at 6 h in [5] of 8.54 µM·h. Further, the EC50 in data set [7] stood at 0.003 µM. Besides, in data set [8], the Activity was 59%.
On to `CCc1cc2c(cc1F)c(C#N)c(-c1ccc(S(=O)(=O)N[C@@H](C)C(F)(F)F)cn1)n2-c1ccccn1`, for which the IC50 in data set [1], in data set [2], in data set [3] and in [6] was above 10 µM each time. In addition, the Ratio in data set [4] is 69. This compound yielded an AUC(0-t) at 6 h in data set [5] of 3.85 µM·h. Besides, in data set [7], the EC50 came out at 0.005 µM. The Activity in data set [8] is recorded as 54%.
In the case of `CCc1cc2c(cc1F)c(C#N)c(-c1ccc(S(=O)(=O)N[C@@H](C)C(F)(F)F)cn1)n2-c1ncc(F)cn1`, the half-inhibitory concentration (IC50) in data set [1], in data set [2], in data set [3] and in data set [6] was above 10 µM each time. The Ratio in data set [4] is 136. In [5], the AUC(0-t) at 6 h is 8.69 µM·h. For the same compound, in [7], the EC50 stood at 0.003 µM. This compound also yielded an Activity in data set [8] of 71%.
Consider `Cc1cc2c(cc1F)c(C#N)c(-c1ccc(S(=O)(=O)N[C@@H](C)C(F)(F)F)cn1)n2-c1ncccn1`, for which the EC50 in [9] is 2.2 µM; in [7], 0.006 µM. For the same compound, the Activity in data set [10] stood at 41.5%; in data set [11], 3%; in [12] it was 39.8%; in data set [13], 7%; in data set [8], 36%. Besides, the IC50 in data set [1], in data set [2], in data set [3] and in data set [6] was above 10 µM each time. Moreover, the Ratio in data set [4] was 213. In addition, in [5], the AUC(0-t) at 6 h turned out to be 8.91 µM·h.
In the case of `Cc1cc2c(cc1F)c(C#N)c(-c1ccc(S(=O)(=O)N[C@@H](C)C(F)(F)F)cn1)n2-c1ccccn1`, in data set [4], the Ratio was 49. The AUC(0-t) at 6 h in data set [5] came out at 4.52 µM·h. For the same compound, the IC50 in data set [6] is above 10 µM. Moreover, the half-maximal effective concentration (EC50) in data set [7] is 0.018 µM.
On to `Cc1cc2c(cc1F)c(C#N)c(-c1ccc(S(=O)(=O)N[C@@H](C)C(F)(F)F)cn1)n2-c1cccnc1`, for which the Ratio in data set [4] is given as 65. The AUC(0-t) at 6 h in [5] is 6.39 µM·h. In addition, in [6], the 50% inhibitory concentration (IC50) is above 10 µM. Also, the EC50 in data set [7] came to 0.011 µM.
With `Cc1cc2c(cc1F)c(C#N)c(-c1ccc(S(=O)(=O)N[C@@H](C)C(F)(F)F)cn1)n2-c1ccncc1`, the Ratio in data set [4] is given as 24. In [5], this compound displayed an AUC(0-t) at 6 h of 2.6 µM·h. The half-inhibitory concentration (IC50) in data set [6] is above 10 µM. For the same compound, the EC50 in [7] came out at 0.011 µM.
Regarding `Cc1cc2c(cc1F)c(C#N)c(-c1ccc(S(=O)(=O)N[C@@H](C)C(F)(F)F)cn1)n2C1CCC1`, in [14], the Kp at 6 h turned out to be 29.1. In data set [4], the Ratio was determined as 24. In addition, the AUC(0-t) at 6 h in data set [5] was 1.1 µM·h. For the same compound, in data set [6], the IC50 is above 10 µM. Also, in data set [7], the EC50 is 0.007 µM.
The matching figures for `CCc1cc2c(cc1F)c(C#N)c(-c1ccc(S(=O)(=O)N[C@@H](C)C(F)(F)F)cn1)n2C1CCC1`: 30.6, 18, 0.3 µM·h, above 10 µM and 0.004 µM.
